Assay results taken from article PMC7114315 (Antiviral Research, 2010).
pIC50: −log10 of the molar value. Read-outs that look alike come from different tables or passages of the source.

Experiments:
[1] = Cell viability by MTT assay; assay type: cell-based, Felis catus; conditions: cat (Felis catus), fcwf-4 cells
Outline: (§1)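 fcwf-4 cells grown in DMEM with 5% FBS, penicillin/streptomycin, 5% CO2, 37 °C; 20,000 cells/well seeded, 24 h at 37 °C to confluence. Test compounds (in DMSO or double distilled water), twofold serially diluted, applied 72 h. MTT ([…]) 4 h at 37 °C, lysis overnight at room temperature, absorbance 570/655 nm. Viability = treated/untreated OD × 100; CC50 = 50% viability reduction; triplicate.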

[2] = test system: FCoV (NTU156) in fcwf-4 cells; assay type: cell-based, feline coronavirus
fcwf-4 cells = experiment: Cell viability by MTT assay; assay type: cell-based, Felis catus; conditions: for CC50: fcwf-4 cells, 72 h, MTT; for Cytotoxic effect under the tested concentrations: three days of treatment, Fig. 1
Outline: as §1

[3] = test system: FCoV (NTU156) in fcwf-4 cells; experiment: microbe, parasite or virus in culture; assay type: cell-based, feline coronavirus
SARS-CoV = conditions: read-out: IC50 on SARS-CoV; cited from earlier work
[4] = 9 clinical healthy FCoV-shedding cats, 6.25 mg to 50 mg/kg/day per os, preliminary

Compound | CC50 at 72 h [1] | Cytotoxic effect under the tested concentrations (fcwf-4 cells) | further results
CN(C)CCCN1c2ccccc2Sc2ccccc21 [Promazine, promazine] | ≥ 0.1 µM |  | 
Nc1ccn([C@@H]2CS[C@H](CO)O2)c(=O)n1 [Lamivudine, lamivudine] | ≥ 27.3 µM |  | 
NC(=O)c1ncn([C@@H]2O[C@H](CO)[C@@H](O)[C@H]2O)n1 [Ribavirin, ribavirin] | ≥ 409 µM |  | 
Galanthus nivalis agglutinin |  |  | Inhibition of CPE foci, concentration-dependence ([2]; all four concentrations, […]): strong inhibitory activities at all four concentrations; CC50 (fcwf-4 cells): ≥ 0.00192 µM; pIC50 [3]: 11.06
O=c1[nH]c(=O)n([C@H]2C[C@H](O)[C@@H](CO)O2)cc1I [Idoxuridine, idoxuridine] | ≥ 141 µM |  | 
O=C1Nc2ccc(Cl)cc2[C@@](C#CC2CC2)(C(F)(F)F)O1 [Efavirenz, efavirenz] | 52.1 µM | dramatic cytotoxic effect | 
Cc1ccnc2c1NC(=O)c1cccnc1N2C1CC1 [Nelvirapine, nelvirapine] |  |  | CC50 (fcwf-4 cells): ≥ 46.9 µM
Nc1nc2c(ncn2COCCO)c(=O)[nH]1 [Acyclovir, acyclovir] | ≥ 888 µM |  | 
Cc1c(O)cccc1C(=O)N[C@@H](CSc1ccccc1)[C@H](O)CN1C[C@H]2CCCC[C@H]2C[C@H]1C(=O)NC(C)(C)C [Nelfinavir, nelfinavir] | 11.5 µM | dramatic cytotoxic effect | Number of CPE foci compared with untreated groups [2]: significantly inhibited the number of CPE foci; Induction of CPE foci ([2]; only the highest concentration, 9.41 μM, P < 0.001, […]): significantly blocked the induction of CPE foci; pIC50 (SARS-CoV): 7.32; Side effects (e.g., diarrhea or nausea) [4]: no obviously side effects; pIC50 ([3]; Alphacoronavirus 1, 72 h): 5.09
CC(C)(C)NC(=O)[C@@H]1C[C@@H]2CCCC[C@@H]2CN1C[C@@H](O)[C@H](Cc1ccccc1)NC(=O)[C@H](CC(N)=O)NC(=O)c1ccc2ccccc2n1 [Saquinavir, saquinavir] | 95.8 µM | dramatic cytotoxic effect | 
COC(=O)N[C@H](C(=O)N[C@@H](Cc1ccccc1)[C@@H](O)CN(Cc1ccc(-c2ccccn2)cc1)NC(=O)[C@@H](NC(=O)OC)C(C)(C)C)C(C)(C)C [Atazanavir, atazanavir] | 48.6 µM | dramatic cytotoxic effect | 
Cc1cn([C@H]2C=C[C@@H](CO)O2)c(=O)[nH]c1=O [Stavudine, stavudine] | ≥ 55.8 µM |  | 
CC(C)(C)NC(=O)[C@@H]1CN(Cc2cccnc2)CCN1C[C@@H](O)C[C@@H](Cc1ccccc1)C(=O)N[C@H]1c2ccccc2C[C@H]1O [Indinavir, indinavir] | ≥ 70.2 µM |  | 
Cc1cc(O)c2c(c1)C(=O)c1cc(O)cc(O)c1C2=O [Emodin, emodin] | 67.4 µM | dramatic cytotoxic effect | 
